≈ marks a conversion by molar mass, not a printed value.
Experiments:
Staphylococcus aureus [1] = assay: Bactericidal activity against […] Staphylococcus aureus ATCC 29213 infected neutropenic Swiss ICR mouse thigh infection model assessed as drug level causing 2-log reduction of bacterial count at 10 mg/kg, ip dosed every 72 hrs; type: functional; conditions: route intraperitoneal
Staphylococcus aureus [2] = assay: AUC/MIC ratio of Staphylococcus aureus ATCC 25923 infected neutropenic mouse thigh infection model at 42.7 mg/kg, ip administered every 24 hrs by static effect experiment; type: functional; conditions: route intraperitoneal
Staphylococcus aureus [3] = assay: AUC/MBC ratio of Staphylococcus aureus 33591 infected neutropenic mouse thigh infection model at 74 mg/kg, ip administered every 72 hrs by static effect experiment; type: functional; conditions: route intraperitoneal
Staphylococcus aureus [4] = assay: AUC/MBC ratio of Staphylococcus aureus Smith infected neutropenic mouse thigh infection model at 59 mg/kg, ip administered every 72 hrs by static effect experiment; type: functional; conditions: route intraperitoneal
Staphylococcus aureus [5] = assay: AUC/MBC ratio of Staphylococcus aureus 31005 infected neutropenic mouse thigh infection model at 67.7 mg/kg, ip administered every 72 hrs by static effect experiment; type: functional; conditions: route intraperitoneal
Streptococcus pneumoniae [6] = assay: AUC/MIC ratio of Streptococcus pneumoniae 1199 infected neutropenic mouse thigh infection model at 0.49 mg/kg, ip administered every 24 hrs by 1-log killing experiment; type: functional; conditions: route intraperitoneal
Streptococcus pneumoniae [7] = assay: AUC/MIC ratio of Streptococcus pneumoniae 1199 infected neutropenic mouse thigh infection model at 0.85 mg/kg, ip administered every 72 hrs by 1-log killing experiment; type: functional; conditions: route intraperitoneal
Streptococcus pneumoniae [8] = assay: AUC/MIC ratio of Streptococcus pneumoniae ATCC 10813 infected neutropenic mouse thigh infection model at 0.77 mg/kg, ip administered every 72 hrs by 1-log killing experiment; type: functional; conditions: route intraperitoneal
Staphylococcus aureus [9] = assay: AUC/MIC ratio of Staphylococcus aureus 31005 infected neutropenic mouse thigh infection model at 94.6 mg/kg, ip administered every 72 hrs by 1-log killing experiment; type: functional; conditions: route intraperitoneal
Staphylococcus aureus [10] = assay: AUC/MBC ratio of Staphylococcus aureus 33591 infected neutropenic mouse thigh infection model at 33.5 mg/kg, ip administered every 24 hrs by 2-log killing experiment; type: functional; conditions: route intraperitoneal
Staphylococcus aureus [11] = assay: AUC/MIC ratio of Staphylococcus aureus ATCC 25923 infected neutropenic mouse thigh infection model at 214 mg/kg, ip administered every 72 hrs by 2-log killing experiment; type: functional; conditions: route intraperitoneal
Staphylococcus aureus [12] = assay: AUC/MBC ratio of Staphylococcus aureus ATCC 25923 infected neutropenic mouse thigh infection model at 214 mg/kg, ip administered every 72 hrs by 2-log killing experiment; type: functional; conditions: route intraperitoneal
Staphylococcus aureus [13] = assay: AUC/MIC ratio of Staphylococcus aureus ATCC 25923 infected neutropenic mouse thigh infection model at 160 mg/kg, ip administered every 72 hrs by static effect experiment; type: functional; conditions: route intraperitoneal
Streptococcus pneumoniae [14] = assay: AUC/MIC ratio of Streptococcus pneumoniae ATCC 10813 infected neutropenic mouse thigh infection model at 1.54 mg/kg, ip administered every 24 hrs by 1-log killing experiment; type: functional; conditions: route intraperitoneal
[15] = AUC in bacterial pathogen-infected neutropenic Swiss ICR mouse thigh infection model at 40 mg/kg, ip; type: ADME, organism-based; design: dose 40 mg/kg, route intraperitoneal; conditions: in vivo
Summary of the method: (§1)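 Thigh-infected neutropenic mice received single intraperitoneal doses (2.5, 5, 10, 20, 40, 80 mg/kg; 0.2 ml/dose). Blood was drawn by retroorbital aspiration from groups of three mice at 0.5, 1, 2, 4, 6, 24, 48, 72 and 96 h. Plasma levels were measured by microbiologic assay with Bacillus subtilis (detection limit 0.10 mg/liter). Noncompartmental analysis was used: half-life by linear least-squares regression, AUC by trapezoidal rule.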

[16] = Cmax in bacterial pathogen-infected neutropenic Swiss ICR mouse thigh infection model at 40 mg/kg, ip; type: ADME, organism-based; design: dose 40 mg/kg, route intraperitoneal; conditions: in vivo; summary of the method: as §1
Streptococcus pneumoniae [17] = assay: Bactericidal activity against penicillin-susceptible Streptococcus pneumoniae ATCC 10813 infected neutropenic Swiss ICR mouse thigh infection model assessed as drug level causing 1-log reduction of bacterial count at 0.71 mg/kg, ip dosed every 72 hrs; type: functional; conditions: route intraperitoneal
Summary of the method: (§2)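 Neutropenic mice (cyclophosphamide ip 150 mg/kg day −4, 100 mg/kg day −1, then every 48 h) received 0.1 ml log-phase inoculum per thigh under halothane. Intraperitoneal dalbavancin started 2 h later and was given for 6 days at q12h, q24h, q36h or q72h, two mice per regimen. Thigh CFU were counted at 144 h. Endpoint doses relative to start-of-therapy counts came from Hill-model nonlinear regression and are expressed per 24 h.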

Streptococcus pneumoniae [18] = assay: Bactericidal activity in Streptococcus pneumoniae ATCC 10813 infected non-neutropenic mouse thigh infection model assessed as drug level causing 1-log reduction of bacterial count at 2.03 mg/kg/6days; type: functional
Streptococcus pneumoniae [19] = assay: Bactericidal activity in Streptococcus pneumoniae ATCC 10813 infected neutropenic mouse thigh infection model assessed as drug level causing 2-log reduction of bacterial count at 4.13 mg/kg/6days; type: functional
Staphylococcus aureus [20] = assay: Antibacterial activity against Staphylococcus aureus ATCC 25923 by microdilution method; type: functional
Summary of the method: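 MIC and MBC were determined by CLSI broth microdilution, in duplicate on at least two occasions. Staphylococci were grown in Mueller-Hinton broth and agar; pneumococci were plated on sheep blood agar.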

[21] = Cmax in bacterial pathogen-infected neutropenic Swiss ICR mouse thigh infection model at 2.5 mg/kg, ip; type: ADME, organism-based; design: dose 2.5 mg/kg, route intraperitoneal; conditions: in vivo
Summary of the method: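 Single-dose serum PK in thigh-infected neutropenic mice; intraperitoneal dalbavancin (0.2 ml/dose) at 2.5–80 mg/kg. Blood from groups of three mice at 0.5–96 h by retroorbital aspiration; plasma level by Bacillus subtilis microbiologic assay (detection limit 0.10 mg/liter). Noncompartmental analysis; AUC by trapezoidal rule from mean concentrations, extrapolated to infinity.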

[22] = Half life in bacterial pathogen-infected neutropenic Swiss ICR mouse thigh infection model at 5 mg/kg, ip; type: ADME, organism-based; design: dose 5 mg/kg, route intraperitoneal; conditions: in vivo; summary of the method: as §1
[23] = Cmax in bacterial pathogen-infected neutropenic Swiss ICR mouse thigh infection model at 10 mg/kg, ip; type: ADME, organism-based; design: dose 10 mg/kg, route intraperitoneal; conditions: in vivo; summary of the method: as §1
Streptococcus pneumoniae [24] = assay: Bactericidal activity against penicillin-susceptible Streptococcus pneumoniae ATCC 10813 infected neutropenic Swiss ICR mouse thigh infection model assessed as drug level causing 2-log reduction of bacterial count at 2.3 mg/kg, ip dosed every 12 hrs; type: functional; conditions: route intraperitoneal; summary of the method: as §2
Streptococcus pneumoniae [25] = assay: Bactericidal activity against penicillin-susceptible Streptococcus pneumoniae ATCC 10813 infected neutropenic Swiss ICR mouse thigh infection model assessed as drug level causing 1-log reduction of bacterial count at 1.34 mg/kg, ip dosed every 24 hrs; type: functional; conditions: route intraperitoneal

CN[C@H]1C(=O)N[C@@H]2Cc3ccc(cc3)Oc3cc4cc(c3O[C@@H]3O[C@H](C(=O)O)[C@@H](O)[C@H](O)[C@H]3NC(=O)CCCCCCCCC(C)C)Oc3ccc(cc3Cl)[C@@H](O)[C@@H]3NC(=O)[C@H](NC(=O)[C@@H]4NC(=O)[C@@H](NC2=O)c2cc(cc(O)c2Cl)Oc2cc1ccc2O)c1ccc(O)c(c1)-c1c(O[C@H]2O[C@H](CO)[C@@H](O)[C@H](O)[C@@H]2O)cc(O)cc1[C@@H](C(=O)NCCCN(C)C)NC3=O [DALBAVANCIN]
Activity (Staphylococcus aureus [1]): 128 | RatioAUC/MIC (Staphylococcus aureus [2]): 216 | Ratio (Staphylococcus aureus [3]): 59 | Ratio (Staphylococcus aureus [4]): 46.1 | Ratio (Staphylococcus aureus [5]): 112 | RatioAUC/MIC (Streptococcus pneumoniae [6]): 19.4 | RatioAUC/MIC (Streptococcus pneumoniae [7]): 12.1 | RatioAUC/MIC (Streptococcus pneumoniae [8]): 1.6 | RatioAUC/MIC (Staphylococcus aureus [9]): 325 | Ratio (Staphylococcus aureus [10]): 74.3 | RatioAUC/MIC (Staphylococcus aureus [11]): 367 | Ratio (Staphylococcus aureus [12]): 88.1 | RatioAUC/MIC (Staphylococcus aureus [13]): 274 | RatioAUC/MIC (Streptococcus pneumoniae [14]): 8.7 | AUC [15]: 10600 µg·h/mL | Cmax [16]: 663000 ng/mL | Activity (Streptococcus pneumoniae [17]): 0.77 | Activity (Streptococcus pneumoniae [18]): 2.35 | Activity (Streptococcus pneumoniae [19]): 4.62 | MBC (Staphylococcus aureus [20]): 0.5 µg/mL (≈ 0.275 µM) | MIC (Staphylococcus aureus [20]): 0.12 µg/mL (≈ 0.0661 µM) | Cmax [21]: 7400 ng/mL | half-life [22]: 9.6 h | Cmax [23]: 34800 ng/mL | Activity (Streptococcus pneumoniae [24]): 3.5 | Activity (Streptococcus pneumoniae [25]): 1.54

Reference: ChEMBL document CHEMBL1145462, “In vivo pharmacodynamic activity of the glycopeptide dalbavancin” (Antimicrob Agents Chemother, 2007)
